CHOP inh: inhibitors of CHOP induction in ER stress response | CHO-K1 CHOP-promoter luciferase, tunicamycin-induced, 15-18 h | inhibition, % at 10 µM | 220,000 tested, 3.8% active | AID 2732;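 active = compounds that reduced the stress-induced luciferase reporter signal by more than about 70% of percent inhibition, limit read from the data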;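 note: 0% = tunicamycin plus vehicle and 100% = wells without tunicamycin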
UPR CHOP act: apoptotic UPR (CHOP) activation | activation, % at 10 µM | CHO-CHOP luciferase reporter, luminescence; percent of tunicamycin response over DMSO baseline | 330,000 tested, 0.34% active | AID 449763;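 active = at 10 µM dose, activation of 40% or more, normalized to positive control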;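 note: 100% = tunicamycin at 10 µg/mL and 0% = DMSO alone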
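System: CHO-CHOP luciferase reporter cell line; amount: 500 cells/well; buffer or medium: F12 medium containing 10% fetal bovine serum; incubation: 6 h compound exposure at 37 °C after overnight seeding; measured by: luciferase luminescence after 10 min with Steady-Glo reagent; evaluation: % reporter activation, DMSO baseline versus tunicamycin full activation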
UPR XBP1 act: adaptive UPR (XBP1) activation; 330,000 tested, 0.33% active; activation, % at 20 µM; CHO-XBP1 luciferase reporter, IRE1-XBP1 UPR activation, luminescence; percent of tunicamycin response, DMSO as zero;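 active = versus positive control, 20 µM dose yields 30% or more activation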;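 note: 100% = tunicamycin at 10 µg/mL and 0% = DMSO only wells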
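Material: IRE1-XBP1 luciferase reporter CHO line / Quantity: one thousand reporter cells per well / Buffer or medium: F12 with 10% serum / Compound: 20 µM single concentration, DMSO 1% / Times: 6 h treatment, 37 °C / Detection: Steady-Glo luciferase glow luminescence, 10 min after reagent addition / Benchmarks: tunicamycin high, DMSO low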
T cruzi inh: blocks replication of Trypanosoma cruzi. T. cruzi beta-gal in NIH3T3, luminescence, 90 h. inhibition, % (no concentration beside the values). 300,000 tested, 1.4% active. AID 1885;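 active = mean inhibition across valid replicates above about 55%, limit read from the data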;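 note: signal also drops with host cell toxicity which is not excluded here; 0% = plate median of DMSO wells and 100% = zero luminescence signal; higher percent means less beta-gal luminescence so fewer parasites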
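System: mouse NIH/3T3 fibroblasts infected with β-gal-expressing T. cruzi Tulahuen C4 / Input: NIH/3T3 cells, 5,000 per well / Buffer or medium: Low-serum DMEM with 2% FBS / Probe or stimulus: 5000 reporter trypomastigotes per well / Schedule: ≥90 h infection period, 3 h prior cell attachment / Measured by: GalScreen luminescence, 60 min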
L major viab: reduces viability of Leishmania major promastigotes; resazurin fluorescence viability; inhibition, % at 10 µM; 200,000 tested, 9% active; AID 1063; in the data active = inhibition above about 50%;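 note: promastigotes grown with compound for 44 hours at 28 °C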
Dynein transport: blocks dynein driven cargo transport along microtubules; 3617.4 mouse cells, GR-EGFP nuclear translocation imaging; test concentration mostly 20 µM; stimulated with dexamethasone, 1 µM; active compounds read low; AID 1381; 220,000 tested, 0.47% active; z-score, hits read low;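 active = plate z-score of nuclear minus cytoplasmic receptor signal below a set negative limit, without overly bright fluorescence or cell loss, cut at about -3.5 in these data, passing the limit was not always enough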;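 note: z-score of nuclear minus cytoplasmic ring GR-EGFP intensity difference per well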
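Buffer or medium: Induction medium lacking tetracycline, stripped serum | Also added: Dexamethasone agonist, 1.0 µM final, for 30 min | Timing: 48 h induction, 1 h compound, 30 min dex at 37 °C | Detection: Formaldehyde fixation, Hoechst nuclear stain, 10x automated fluorescence imaging | Measure: Nuclear versus cytoplasmic GR-EGFP signal, averaged per well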
* = called active by the depositor; . = not tested or not shown. The full list was thinned out, with hits kept by preference.

SMILES | CHOP inh | UPR CHOP act | UPR XBP1 act | T cruzi inh | L major viab | Dynein transport
CC(=O)N1CCCc2cc(S(=O)(=O)N(C)Cc3ccccc3)ccc21 | 7.0 | 2.1 | -0.2 | 5.5 | 61.0* | -0.495
CCOC(=O)c1sc(Nc2nc3c(OC)cccc3s2)cc1C | 44.1 | 2.5 | 11.3 | 21.2 | 69.0* | -0.719
Cc1cc2[nH]c3c(c[n+](C)c4ccccc34)c2cc1C | -170.8 | 5.9 | -0.8 | 59.1* | 100.4* | -4.36*
O=C(NC1CCCCC1)C(c1ccc2ncccc2c1)N(Cc1ccc2c(c1)OCO2)C(=O)c1cccs1 (stereo unspecified) | -6.8 | -1.3 | -3.5 | 24.8 | 87.8* | -0.282
CC(C)c1ccc(-c2nc3ccccc3s2)cc1 | 92.8* | -9.2 | -6.6 | -4.9 | . | 0.958
CSC1=C(C#N)C(c2ccc(C(C)C)cc2)CC(=O)N1 (stereo unspecified) | 72.9* | -0.8 | 0.9 | -6.9 | -1.0 | -0.0929
COc1ccc(/C=C/C(=O)NC(=S)Nc2ccccc2C(=O)NC2CCCCC2)cc1 | 90.0* | 0.1 | 2.3 | 6.5 | 91.1* | -1.02
O=C(CN(C(=O)CCC(=O)Nc1nccs1)c1cccc(F)c1)NCCc1ccccc1 | . | 4.3 | 1.0 | 4.9 | . | .
COc1cc(/C=C(/C#N)c2nc(-c3cc4ccccc4oc3=O)cs2)cc([N+](=O)[O-])c1O | 11.4 | . | . | . | . | -0.389
CCN(CC)S(=O)(=O)c1ccc(C)c(NC(=O)Cn2cnc3cc([N+](=O)[O-])ccc3c2=O)c1 | 2.9 | 1.2 | -4.5 | 85.5* | 71.9* | 0.412
Cc1ccccc1Nc1nc(N)nc(COC(=O)c2ccc(S(=O)(=O)N(C)C)cc2)n1 | 2.5 | 3.0 | 5.0 | -2.5 | 66.7* | 0.312
Cc1ccc(C(=O)CSc2nc3cc(S(=O)(=O)N4CCOCC4)ccc3o2)cc1 | 40.8 | -1.0 | -0.8 | -27.0 | -5.3 | -0.951
O=C(NCCS(=O)(=O)NC1CCCC1)c1ccccc1 | . | -1.7 | 0.2 | -11.9 | . | .
CCN(CC)CCCOC(=O)c1ccc(OC)cc1O | 20.8 | 0.1 | 0.3 | 83.9* | 74.3* | -0.468
COc1ccc2c(c1)C=C(CN1CCN(C3CCCC3)C(CCO)C1)CO2 (stereo unspecified) | 8.7 | -1.6 | -0.8 | 58.1* | 87.9* | 1.09
COc1ccc(/C=N/NC(=O)CSc2nnc(CCCc3ccc(OC)c(C)c3)o2)cc1 | 70.2* | 0.0 | -7.0 | -6.0 | 12.5 | -0.349
O=C(NC1CCCCC1)C1CC(=O)N(Cc2ccccc2)C1 (stereo unspecified) | . | -1.5 | 0.9 | -17.9 | . | .
CC(C)Oc1ccc(/C(O)=C2/C(=O)C(=O)N(CCN3CCNCC3)C2c2ccc(C(C)C)cc2)cc1 (stereo unspecified) | . | -0.4 | -2.5 | -6.0 | . | .
Cc1cc(Nc2cccc([N+](=O)[O-])c2)c2cccc(C)c2n1 | 15.9 | 6.8 | -4.7 | 42.9 | . | -0.726
Cc1c(C(=O)N2CCCC2)c(S(=O)(=O)Nc2ccccc2)c(C)n1C | . | -2.2 | -0.9 | 10.8 | . | .
CCOc1cccc(OCCCOc2ccccc2)c1 | 64.4 | 1.6 | 2.4 | 6.6 | -3.7 | -0.956
CCc1nc(-c2ccc(-c3ccc(OC)cc3)nc2OC)no1 | 77.2* | 2.6 | 4.6 | -6.9 | 9.2 | 1.39
CN(C)c1nc(N/N=C\c2ccc(Cl)c([N+](=O)[O-])c2)nc(Nc2ccc(F)cc2)n1 | . | 9.7 | 17.7 | 38.8 | 97.4* | -0.734
CCOC(=O)Nc1ccc(C(=O)/C=C/c2ccccc2)cc1 | -14.9 | 5.8 | 0.0 | -0.6 | . | -0.16
O=C(Nc1nccs1)c1cn(-c2ccccc2)nc1-c1ccccc1 | 70.5* | 3.5 | -2.5 | 3.4 | 26.3 | 1
SMILES | CHOP inh | UPR CHOP act | UPR XBP1 act | T cruzi inh | L major viab | Dynein transport
CN(C(=O)c1cc(-c2ccc3c(c2)OCO3)on1)c1ccccc1 | . | 4.5 | -5.4 | -20.1 | . | .
Cc1ccccc1CN1CCN(S(=O)(=O)c2ccc(F)cc2)CC1 | 87.9* | -1.6 | 0.1 | 17.0 | 39.6 | -0.32
Cc1cc(C(=O)COC(=O)c2cccc(O)c2)c(C)n1C1CC1 | . | -6.5 | -7.0 | . | . | .
Cc1nc([N+](=O)[O-])c(NCCO)n1Cc1ccccc1 | 10.6 | 0.3 | 1.2 | -8.8 | -0.1 | 0.676
COc1ccc(C(=O)Nc2cc(C)nn2-c2nc3ccccc3[nH]2)c(OC)c1 | -14.6 | 0.3 | 9.7 | 61.5* | 47.6 | -0.305
COc1cc(SC)ccc1C(=O)Nc1ccc2ncccc2c1 | . | 2.7 | -4.7 | 11.9 | . | .
COCCN(C(=O)CSc1nnc(-c2cccs2)n1N)c1c(N)n(Cc2ccccc2)c(=O)[nH]c1=O | . | 1.8 | -2.5 | -7.9 | . | .
CCCCNc1nc(N)nc(-c2cc(Cl)ccc2O)n1 | 76.6* | 2.0 | -5.5 | 15.4 | 21.9 | 1.23
Cc1ccc(Cl)c(OCCCCN(C)Cc2ccccc2)c1 | 3.8 | -2.2 | -0.3 | 26.3 | 90.6* | -0.361
COc1ccc(S(=O)(=O)N2CCN(CC(=O)Nc3sccc3C(N)=O)CC2)cc1OC | . | -1.0 | -0.9 | . | . | .
c1ccc(SCCN2CCc3ccccc3C2)cc1 | 8.0 | 3.5 | 3.5 | -6.0 | -0.3 | -0.165
O=C(COc1ccc(Br)cc1)Nc1ccccc1N1CCCC1 | 70.2* | -0.3 | -2.2 | 18.6 | -6.6 | -0.0111
COCCOC(=O)C(C#N)c1nc2ccccc2nc1N1CCN(Cc2ccccc2)CC1 (stereo unspecified) | 62.5 | -5.4 | -1.1 | 24.7 | 17.2 | -0.274
CCOC(=O)c1c(/N=C/N(C)C)sc(C=O)c1-c1ccccc1 | 5.8 | -0.5 | 5.2 | 17.3 | 5.0 | -0.57
Fc1ccc2c(c1)C(c1ccc(N3CCOCC3)cc1)=NNC(c1cccs1)=N2 | 5.8 | -0.5 | -0.1 | 0.9 | 40.8 | -0.449
C(=N\Nc1nc2ccccc2s1)/c1ccccn1 | 101.3* | -9.6 | -8.9 | 38.9 | . | -0.59
c1ccc(-c2ccccc2OCCN2CCCC2)cc1 | . | 2.1 | -1.4 | 2.3 | . | .
CC(=O)NC(c1cccs1)c1cc(F)c2cccnc2c1O (stereo unspecified) | . | -2.5 | -1.6 | . | . | .
Cc1cccc(NS(=O)(=O)c2cc(C(=O)N3CCc4ccccc4C3)ccc2Cl)c1C | 18.8 | -1.3 | -8.0 | 60.3* | 97.0* | 1.8
COC(=O)c1[nH]c2cccc(OC)c2c1NC(=O)CCN1CCSCC1 | 11.1 | 2.5 | 3.2 | -2.0 | . | -0.143
CCn1cc(C(=O)N[C@@H](C)C(=O)NCCCn2ccnc2)c(=O)c2cc3c(cc21)OCO3 | . | 0.1 | -1.9 | -8.3 | . | .
COc1ccc(-c2cc(C(F)(F)F)nc(SCC(N)=O)n2)cc1 | 19.1 | -0.8 | -2.1 | -12.6 | -0.9 | -0.634
COCC1CCN(Cc2cn[nH]c2-c2cc3ccccc3o2)C1 (stereo unspecified) | -5.6 | -1.7 | -0.3 | 69.1* | 12.4 | 1.03
CCN(CC)CCOc1ccc2c(c1)C(=NO)c1cc(OCCN(CC)CC)ccc1-2 | 1.5 | -0.9 | -4.7 | 48.9 | 100.5* | 1.03
